≈ marks a conversion by molar mass, not a printed value.
Assays:
[1] = system: Mycobacterium tuberculosis H37Rv; assay: Inhibition of Mycobacterium tuberculosis H37Rv ATCC 27294 QcrB assessed as reduction in bacterial growth by resazurin reduction microplate assay
In short: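 REMA in Middlebrook 7H9 with 10% ADC and 5% DMSO. Compounds come from 2 mg/mL DMSO stocks as 10-point 2-fold serial dilutions, with a top concentration of 5–40 µg/mL set by solubility. MIC is the lowest concentration preventing resazurin blue-to-pink conversion. Three independent experiments; the modal or highest value is reported, in µM.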

[2] = Cytotoxicity against human HepG2 cells assessed as reduction in cell viability measured after 72 hrs by MTT assay; assay type: cell-based
In short: (§1)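 Vero (2×10^3 cells/well) or HepG2 (4×10^3 cells/well) grown in DMEM with 10% inactivated FBS, gentamicin and amphotericin B, seeded 24 h, then exposed to compound at 1, 5 and 20 µM (2% DMSO) for 72 h at 37 °C, 5% CO2. MTT (5 mg/mL) added for 4 h; absorbance 570/655 nm. Viability relative to 2% DMSO control wells; CC50 derived.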

[3] = Cytotoxicity against human HepG2 cells assessed as reduction in cell viability measured after 72 hrs by neutral red uptake assay; assay type: cell-based
In short: (§2)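 Vero (2×10^3 cells/well) or HepG2 (4×10^3 cells/well) in DMEM with 10% inactivated FBS, seeded 24 h, treated at 1, 5 and 20 µM in 2% DMSO for 72 h at 37 °C, 5% CO2. After PBS wash, neutral red (25 µg/mL, serum-free medium) for 3 h; dye extracted with acetic acid/EtOH/water (1:50:49) for 30 min; absorbance 562 nm; viability versus 2% DMSO controls.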

[4] = Ratio of MIC for inhibition of Mycobacterium tuberculosis H37Rv ATCC 27294 QcrB assessed as reduction in bacterial growth to MIC for inhibition of Mycobacterium tuberculosis PT12 clinical isolate QcrB assessed as reduction in bacterial growth
[5] = Ratio of MIC for inhibition of Mycobacterium tuberculosis H37Rv ATCC 27294 QcrB assessed as reduction in bacterial growth to MIC for inhibition of Mycobacterium tuberculosis PT2 clinical isolate QcrB assessed as reduction in bacterial growth
[6] = Ratio of MIC for inhibition of Mycobacterium tuberculosis H37Rv ATCC 27294 QcrB assessed as reduction in bacterial growth to MIC for inhibition of Mycobacterium tuberculosis PT20 clinical isolate QcrB assessed as reduction in bacterial growth
[7] = Half life in human liver S9 fraction at 2 uM measured after 30 mins in presence of NADPH by HPLC-MS analysis; assay type: ADME, subcellular
In short: (§3)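 Compound at 2 µM incubated at 37°C with 1 mg/mL human liver S9 fraction (9,000 × g post-mitochondrial supernatant) containing NADPH. Remaining compound quantified by HPLC-MS/MS at 0, 5, 15 and 30 min to give in vitro disappearance half-life and intrinsic clearance (mL/min/kg). Verapamil served as positive control.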

[8] = Cytotoxicity against African green monkey Vero cells assessed as reduction in cell viability measured after 72 hrs by MTT assay; assay type: cell-based; conditions: chlorocebus sabaeus; in short: as §1
[9] = Intrinsic clearance in human liver S9 fraction at 2 uM measured after 30 mins in presence of NADPH by HPLC-MS analysis; assay type: ADME, subcellular; conditions: read-out: CLH; in short: as §3
[10] = Cytotoxicity against African green monkey Vero cells assessed as reduction in cell viability measured after 72 hrs by neutral red uptake assay; assay type: cell-based; conditions: chlorocebus sabaeus; in short: as §2
[11] = system: RAW264.7; assay: Inhibition of Mycobacterium tuberculosis H37Rv ATCC 27294 QcrB infected in mouse RAW264.7 cells assessed as colony forming unit at 5 uM measured after 5 days (reference value: 4.66 +/- 0.23 log10CFU); assay type: cell-based; conditions: time 5.0 day

Compound	MIC [1] [µM]	further results
COc1ccc2nc(C)cc(OCc3ccc(F)c(F)c3)c2c1	3.9 (≈ 1.23 µg/mL)	
COc1ccc2nc(C)cc(OCc3ccc(Cl)cc3)c2c1	15.9 (≈ 4.99 µg/mL)	
COc1cc(COc2cc(C)nc3ccc(OC)cc23)cc(OC)c1	29.5 (≈ 10 µg/mL)	
COc1ccc2nc(C)cc(OCc3ccc(C(C)C)cc3)c2c1	1.9 (≈ 0.611 µg/mL)	CC50 at 72 h [2]: 13.1 µM; CC50 at 72 h [3]: 13 µM; Ratio [4]: 1.9; Ratio [5]: 1.9; Ratio [6]: 1.9; half-life at 2 µM [7]: 10 min; CC50 at 72 h [8]: > 20 µM; CLint scaled at 2 µM [9]: 17.4 mL/min/kg; CC50 at 72 h [10]: > 20 µM
COc1ccc2nc(C)cc(OCc3ccc(Br)c(Cl)c3)c2c1	1.6 (≈ 0.628 µg/mL)	
COc1ccc2nc(C)cc(OCC(=O)c3ccc(F)cc3)c2c1	30.7 (≈ 9.99 µg/mL)	
COc1ccc2nc(C)cc(OCc3ccc(C(F)(F)F)cc3)c2c1	7.2 (≈ 2.5 µg/mL)	
COc1ccc2nc(C)cc(OCC(=O)c3cccc(Cl)c3)c2c1	1.8 (≈ 0.615 µg/mL)	CC50 at 72 h [2]: > 20 µM; CC50 at 72 h [3]: > 20 µM; Ratio [4]: 1.9; Ratio [5]: 1.9; Ratio [6]: 1.9; half-life at 2 µM [7]: 78.2 min; CC50 at 72 h [8]: > 20 µM; Activity [11]: 3.8 log10CFU; CLint scaled at 2 µM [9]: 7.7 mL/min/kg; CC50 at 72 h [10]: > 20 µM
COc1ccc2nc(C)cc(OCCc3ccccc3)c2c1	34.1 (≈ 10 µg/mL)	
COc1ccc2nc(C)cc(OCc3ccc(C(C)(C)C)cc3)c2c1	3.7 (≈ 1.24 µg/mL)	
COc1cccc(COc2cc(C)nc3ccc(OC)cc23)c1	32.3 (≈ 9.99 µg/mL)	
COc1ccc2nc(C)cc(OCc3ccc4c(c3)OCO4)c2c1	30.9 (≈ 9.99 µg/mL)	
COc1ccc2nc(C)cc(OCc3ccc([N+](=O)[O-])cc3)c2c1	30.8 (≈ 9.99 µg/mL)	
COc1ccc2nc(C)cc(OCc3cccc(Br)c3)c2c1	13.9 (≈ 4.98 µg/mL)	
COc1ccc2nc(C)cc(OCC(=O)c3ccc(CC(C)C)cc3)c2c1	6.9 (≈ 2.51 µg/mL)	
NNC(=O)c1ccncc1	2.3 (≈ 0.315 µg/mL)	
COc1ccc2nc(C)cc(OCc3cccc(F)c3)c2c1	16.8 (≈ 5 µg/mL)	
COc1ccc2nc(C)cc(OCc3ccccc3F)c2c1	19.2 (≈ 5.71 µg/mL)	
CO[C@H]1/C=C/O[C@@]2(C)Oc3c(C)c(O)c4c(O)c(c(/C=N/N5CCN(C)CC5)c(O)c4c3C2=O)NC(=O)/C(C)=C\C=C\[C@H](C)[C@H](O)[C@@H](C)[C@@H](O)[C@@H](C)[C@H](OC(C)=O)[C@@H]1C	0.05 (≈ 0.0411 µg/mL)	

Compound	MIC [1] [µM]	further results
COc1ccc2nc(C)cc(OCc3ccccc3)c2c1	5.6 (≈ 1.56 µg/mL)	
COc1ccc2nc(C)cc(OCC(=O)c3ccc(C)cc3)c2c1	15.6 (≈ 5.01 µg/mL)	
COc1ccc2nc(C)cc(OCC(=O)c3ccc(Br)cc3)c2c1	14.6 (≈ 5.64 µg/mL)	
COc1cccc(C(=O)COc2cc(C)nc3ccc(OC)cc23)c1	14.8 (≈ 4.99 µg/mL)	
COc1ccc2nc(C)cc(OCC(=O)c3ccc(-c4ccccc4)cc3)c2c1	13 (≈ 4.98 µg/mL)	
COc1ccc2nc(C)cc(OCc3cccc(Cl)c3Cl)c2c1	28.7 (≈ 9.99 µg/mL)	
COc1ccc2nc(C)cc(OCC(=O)c3ccc(Cl)cc3)c2c1	12.9 (≈ 4.41 µg/mL)	
COc1ccc2nc(C)cc(OCc3ccccc3Cl)c2c1	18.8 (≈ 5.9 µg/mL)	
COc1ccc2nc(C)cc(OCc3ccc(Cl)c(Cl)c3)c2c1	0.3 (≈ 0.104 µg/mL)	CC50 at 72 h [2]: 14.4 µM; CC50 at 72 h [3]: 14.9 µM; half-life at 2 µM [7]: 30.6 min; CC50 at 72 h [8]: > 20 µM; Activity [11]: 3.8 log10CFU; CLint scaled at 2 µM [9]: 12.6 mL/min/kg; CC50 at 72 h [10]: > 20 µM
COc1ccc2nc(C)cc(OCc3ccc4ccccc4c3)c2c1	7.6 (≈ 2.5 µg/mL)	
COc1ccc2nc(C)cc(OCc3ccc(F)cc3)c2c1	16.8 (≈ 5 µg/mL)	
COc1ccc2nc(C)cc(OCc3cccc(Cl)c3)c2c1	7.9 (≈ 2.48 µg/mL)	
COc1ccc2nc(C)cc(OCc3cccc(C(F)(F)F)c3)c2c1	7.2 (≈ 2.5 µg/mL)	
COc1ccc2nc(C)cc(OCC(=O)c3ccc(Cl)c(Cl)c3)c2c1	6.6 (≈ 2.48 µg/mL)	
COc1ccc2nc(C)cc(OCC(=O)c3ccccc3)c2c1	1.3 (≈ 0.4 µg/mL)	CC50 at 72 h [2]: > 20 µM; CC50 at 72 h [3]: > 20 µM; half-life at 2 µM [7]: 87.5 min; CC50 at 72 h [8]: > 20 µM; Activity [11]: 4.06 log10CFU; CLint scaled at 2 µM [9]: 7.1 mL/min/kg; CC50 at 72 h [10]: > 20 µM
COc1ccc2nc(C)cc(OCC(=O)c3ccccc3OC)c2c1	29.6 (≈ 9.99 µg/mL)	
COc1ccc(C(=O)COc2cc(C)nc3ccc(OC)cc23)cc1	7.4 (≈ 2.5 µg/mL)	
COc1ccc2nc(C)cc(OC(C)C(=O)c3ccccc3)c2c1 (stereo unspecified)	31.1 (≈ 9.99 µg/mL)	
COc1ccc2nc(C)cc(OCc3ccc(Br)cc3)c2c1	13.9 (≈ 4.98 µg/mL)	

Reference: ChEMBL document CHEMBL4680209, “Design, synthesis, and evaluation of new 2-(quinoline-4-yloxy)acetamide-based antituberculosis agents” (Eur J Med Chem, 2020)
